SMILES strings stand for the structures. pIC50: −log10 of the molar value. Activity calls are given as the source filed them. The rule behind the calls is not given here.

In one assay the test system is HCT-116. The experiment in a line: Cytotoxicity against human HCT-116 cells assessed as reduction in cell growth incubated for 48 hrs by SRB assay. The assay is classed as functional, cell-based. The method in brief: (§1)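 Cells kept in RPMI 1640 with 5% FBS and 2 mM L-glutamine at 37 °C in 5% CO2, periodically tested for Mycoplasma. After plating, cells were held 1 day without drug, and time-zero plates were read. Compounds in DMSO were added at 10^-4 to 10^-8 M (five 10-fold steps), with DMSO-only controls, for 48 h. Cells were then TCA-fixed and stained with sulforhodamine B, and absorbance was read. GI50 was derived from time-zero, control and treated absorbances; LC50 is the mean of two independent experiments.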

For another assay, the system named is SF-295. The experiment in a line: Cytotoxicity against human SF-295 cells assessed as reduction in cell growth incubated for 48 hrs by SRB assay. The assay is classed as functional, cell-based. A digest of the protocol: as §1
For orientation: The SRB assay estimates cell density from bound dye.

In a further assay the test system is OVCAR-4. The experiment in a line: Cytotoxicity against human OVCAR-4 cells assessed as reduction in cell growth incubated for 48 hrs by SRB assay. The assay is classed as functional, cell-based. A digest of the protocol: as §1
A further assay has as its system PC-3. The experiment in a line: Cytotoxicity against human PC-3 cells assessed as reduction in cell growth incubated for 48 hrs by SRB assay. The assay is classed as functional, cell-based. A digest of the protocol: as §1
In the next assay the test system is MDA-MB-468. The experiment in a line: Cytotoxicity against human MDA-MB-468 cells assessed as reduction in cell growth incubated for 48 hrs by SRB assay. The assay is classed as functional, cell-based. The method in brief: as §1
In assay [1] the test system is A549. The assay can be described thus: Cytotoxicity against human A549 cells assessed as loss of cell morphological changes at 1 uM. The assay is classed as functional, cell-based. A digest of the protocol: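 A549 cells grown overnight were exposed to 1 μM compound or DMSO vehicle, and changes in cell morphology were recorded.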
The test system of assay [2] is A549. The assay can be described thus: Cytotoxicity against human A549 cells assessed as reduction in cell growth at 10 uM incubated for 36 hrs by MTT assay relative to control. The assay is classed as functional. The method in brief: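 A549 cells were treated with 10 μM compound or DMSO vehicle, and growth inhibition was followed over time, with a 36 h time point.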
Background: Tetrazolium assays rely on reduction of a dye to a coloured formazan, in cell work by metabolically active cells.

Assay [3] has as its system A549. The experiment in a line: Inhibition of cell migration in human A549 cells incubated for 24 hrs by phase contrast microscopy based relative wound healing/cell migration assay to control. Conditions: dose 0-50 µM. The assay is classed as functional. A digest of the protocol:
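Scratches were made in A549 monolayers. Cells were then grown in medium containing compound (0–50 μM) or DMSO vehicle, and wound closure was imaged by phase-contrast microscopy.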

In assay [4] the test system is A549. The experiment in a line: Induction of cell cycle arrest in human A549 cells assessed as increase in subG1 phase accumulation incubated for 48 hrs by PI based flow cytometry. The assay is classed as functional. The method in brief:
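A549 cells were exposed for 48 h, stained with propidium iodide and analysed by flow cytometry for cell cycle distribution and the sub-G1 (dead cell) fraction.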
On the technique in general: In flow cytometry, cells or beads pass a laser one at a time.

The test system of assay [5] is A549. The assay can be described thus: Induction of apoptosis in human A549 cells assessed as effect on caspase activation. The assay is classed as functional, cell-based.
Assay [6] concerns A549. The experiment in a line: Induction of cellular senescence in human A549 cells assessed as increase in SA-beta-Gal accumulation in cells at 10 to 50 uM incubated for overnight by microscopic analysis. The assay is classed as functional, cell-based. Conditions: dose 10-50 µM.
In assay [7] the test system is A549. The assay can be described thus: Inhibition of colony formation in human A549 cells grown under anchorage-independent soft-agar condition incubated for 9 days and subsequent media replenishment for every 3 days by crystal violet staining based light microscopy assay. Conditions: dose 10-50 µM, time 9.0 day.
The test system of assay [8] is Panel NCI-60 (60 carcinoma cell lines). The experiment in a line: Cytotoxicity against human Panel NCI-60 (60 carcinoma cell lines) assessed as reduction in cell growth incubated for 48 hrs by SRB assay. The assay is classed as functional, cell-based. The method in brief: as §1
The test system of the next assay is RPMI-8226. The assay can be described thus: Cytotoxicity against human RPMI-8226 cells assessed as reduction in cell growth incubated for 48 hrs by SRB assay. The assay is classed as functional, cell-based. A digest of the protocol: as §1
A further assay has as its target Coagulation factor X (Homo sapiens, UniProt P00742). The assay can be described thus: Inhibition of human factor Xa using […] as substrate by chromogenic assay.

Sequence of Coagulation factor X (P00742 41-179 limits assumed): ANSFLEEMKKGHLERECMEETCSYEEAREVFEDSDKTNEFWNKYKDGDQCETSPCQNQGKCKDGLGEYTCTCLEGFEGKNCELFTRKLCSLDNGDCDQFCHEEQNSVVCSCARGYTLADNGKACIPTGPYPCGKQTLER
Sequence of Coagulation factor X (P00742 235-488 limits assumed): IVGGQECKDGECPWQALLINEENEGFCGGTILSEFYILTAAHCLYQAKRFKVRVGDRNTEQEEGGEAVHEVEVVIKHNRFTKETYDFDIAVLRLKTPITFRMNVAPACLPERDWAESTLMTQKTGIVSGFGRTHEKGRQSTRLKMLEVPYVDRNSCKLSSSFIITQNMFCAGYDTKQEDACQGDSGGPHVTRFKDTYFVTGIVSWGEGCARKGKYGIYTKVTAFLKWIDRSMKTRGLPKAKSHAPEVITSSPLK

In the case of `O=S1(=O)N(Cc2ccccc2)[C@@H](Cc2ccccc2)C=C[C@H](Cc2ccccc2)N1Cc1ccccc1`, the inhibition entry in the assay with HCT-116, with SF-295, with OVCAR-4, in the assay on PC-3 and in the assay on MDA-MB-468 was “Active” throughout. Further, the result with A549 [1], with A549 [4] and with A549 [6] was Active. For the same molecule, in the assay on A549 [2], the inhibition at 10 µM worked out at 50%. The “inhibition (INH)” value with A549 [3] was determined as 50%. For the same molecule, in the assay on A549 [5], the outcome was inactive. Also, the inhibition entry in the assay on A549 [7] was “Dose-dependent effect”.

With `O=S1(=O)N(Cc2ccccc2)[C@H](Cc2ccccc2)[C@H](O)[C@H](O)[C@@H](Cc2ccccc2)N1Cc1ccccc1`, the inhibition entry (in assay [8]; with RPMI-8226) was “Active” in each case.

Regarding `O=S1(=O)N(Cc2ccccc2)[C@@H](Cc2ccccc2)[C@@H]2O[C@@H]2[C@H](Cc2ccccc2)N1Cc1ccccc1`, the inhibition result (in [8]; in the assay on RPMI-8226) was “Active” each time.

`CC(=N)N1CCC(Oc2ccc3c(c2)C(=O)NS(=O)(=O)N3Cc2ccc3ccc(C(=N)N)cc3c2)CC1`: the negative logarithm of the IC50 (pIC50) against Coagulation factor X is 9.40.

`O=S1(=O)N(Cc2ccccc2)[C@@H](Cc2ccccc2)[C@H](O)[C@H](O)[C@H](Cc2ccccc2)N1Cc1ccccc1`: the inhibition entry (in assay [8]; with RPMI-8226) was “Active” in each case.

What is called inhibition is how much of the control response was suppressed. By pIC50 is commonly meant the negative decadic logarithm of the IC50, by convention in mol/L. A higher pIC50 goes with a small IC50.
